The assay relates to B16/F1 melanoma cells. Put plainly: Cytotoxicity in B16/F1 melanoma cells. In kind it is cell-based, murine. The following applies: 0.1 µM, 3 h incubation at 37 °C, MTT 5 days post treatment. The method in brief: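 B16/F1 cells at 150/well, overnight in CO2 incubator, washed with RPMI 1640, then exposed 3 h at 37 °C to 0.1 µM test compound in binding medium; controls kept in culture medium only. Washed, grown 5 days with medium changed every other day; MTT (0.5 mg/mL) 3 h at 37 °C, formazan dissolved in acidic isopropanol, A570 minus A630. Survival = treated/control absorbance × 100%.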

In the case of “[Cys^3,4,10, D-Phe^7, Arg^11]α-MSH3–13 [(Arg^11)CCMSH]”, the “decrease of survival percentage versus untreated control cells” value was 15%.

For the origin of these results see article PMC4363277 (Amino acids, 2015).
